Compounds with a hit are over-represented: about 1.9% of the library has one in this group of screens.
Xi reactivation: X-chromosome reactivation activator; AID 743238; activation, % at 7.58 µM; 360,000 tested, 0.055% active; XiGFP mouse fibroblasts, % GFP-positive cells imaging, 3 d; cells co-treated with 5-aza-dC sensitizer; scaled so ellipticine positive control = 100%;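 active = mean normalized replicate activation at least 10% and every replicate at or above 10%; inconclusive = only one of the two criteria met; inactive = mean below 10% and not all replicates reach 10%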;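 also: 0% = median of on-plate neutral control wells and 100% = ellipticine 6 µM median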
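Material: SV40-immortalized XiGFP fibroblast cells, line 68-5-11 | Buffer or medium: DMEM containing 5-aza-dC | Dosing: One concentration, pinned | Times: 3 d treatment, 15 min room-temperature fixation | Controls: Ellipticine 6 µM positive control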
F508del corr: correctors of CFTR F508del function in bronchial epithelial cells | CFBE cells, YFP halide quenching; stimulated with forskolin plus potentiator P3; % fluorescence drop versus neutral controls | activity (quench increase), % at 7.58 µM | 350,000 tested, 0.36% active;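 active = mean added fluorescence quench of at least 8% versus neutral control, with both replicates also reaching 8%; inconclusive = only one of the mean or replicate conditions met; inactive = mean below 8% and not both replicates reaching 8%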;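 also: cells transiently co-express mutant CFTR-F508del with the halide-sensitive YFP; corrector assay measuring rescue of mutant channel to the surface after 24 h compound exposure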
DENV2 CPE: protects cells from dengue virus 2 cytopathic effect; DENV2-infected cells, cytopathic effect rescue, plate reader; CPE inhibition, % at 9.99 µM; 350,000 tested, 1.7% active; AID 651640; in the data active = CPE inhibition above about 20%, passing the limit was not always enough; inconclusive = no clear call, values can overlap the other calls; tested in BHK-21 cells;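 also: 0% = median of neutral control wells and 100% = median of positive control wells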
PGC1a acetyl inh: PGC1a acetylation modulation, inhibitor mode; inhibition, % at 15.6 µM; 350,000 tested, 0.17% active; U2OS PGC1a acetylation, AlphaScreen anti-acetyl-lysine; with virally co-expressed GCN5 acetyltransferase;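 active = every replicate shows inhibition of at least 40%; inconclusive = mean inhibition at least 40% but some replicate below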;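 also: 0% = neutral control wells and 100% = positive control wells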
Cneo AK release: Cryptococcus neoformans lysis via adenylate kinase release; C. neoformans lysis, adenylate kinase release luminescence, 4 h; normalised: neutral wells 0, clomiphene wells 100; lysis activity, % at 15 µM; 360,000 tested, 0.2% active; AID 651654;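 active = mean lysis activity across replicates of at least 80%, whatever share of replicates individually reach that level; inactive = mean lysis activity below 80%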
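Assay system: log-phase C. neoformans yeast / Quantity: yeast cell density of 5 × 10^6 cells/mL / Medium: fresh YPD growth medium / Compound: single dose / Timing: static 4 h at 37 °C with compound, 1 h detection / Measured by: adenylate kinase release luminescence / Read-out: lysis from increased AK signal / Benchmarks: Clomiphene as positive lysis control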
FN deposition inh: fibronectin deposition inhibition | AH1F fibroblasts, Alexa488-fibronectin deposition fluorescence, overnight | inhibition, % at 12.6 µM | 350,000 tested, 0.086% active;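 active = mean inhibition across replicates of 30% or more, regardless of how many single replicates reach that level; inconclusive = mean under 30% yet at least half of replicates reach 30%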;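 also: positive control wells lacked labelled fibronectin entirely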
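Material: AH1F fibroblast monolayer depositing Alexa488-labelled fibronectin into matrix / Amount: 10000 AH1F cells per well / Signal: fluorescence 485/525 nm / Medium: DMEM, 2% serum / Compound: single dose, pinned / Incubation: 1 h cell adhesion before compound, then overnight fibronectin incubation / Reagent: Alexa488-FN, 24 nM final / Read-out: inhibition of fibronectin deposition signal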
C2C12 COX5a inh: reduces COX5a expression driven by PGC-1a in C2C12 myotubes; C2C12 myotubes PGC-1a adenovirus, COX5a qPCR; AID 743461; maximal activity, %; 45 tested, under 10 active; shares compounds with PGC1a acetyl inh;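 active = fitted dose curve reaching 40% activity at or below the highest valid dose tested; inconclusive = flat fit between 30% and 70%, or an unusable fit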
AID743468: change in PGC-1a target gene PDK4 expression, dose response, C2C12 myotubes, RT-qPCR, cherry-pick; shares compounds with PGC1a acetyl inh; 45 tested, under 10 active; PDK4 expression increase, % at 19.5 µM; PGC-1a adenovirus, PDK4 mRNA qPCR;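 active = fitted curve reaching a 40% PDK4 expression rise at or below the top valid tested dose; inconclusive = no clear call, values can overlap the other calls; inactive = the rest, including shifts the wrong way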
* hit, by the source's call; ? = inconclusive; · = no result shown.

SMILES	Xi reactivation	F508del corr	DENV2 CPE	PGC1a acetyl inh	Cneo AK release	FN deposition inh	others
O=c1[nH]c2ccccc2n1C1CCN(C(c2cc3ccccc3o2)c2nnnn2Cc2ccccc2)CC1 (stereo not drawn)	0	5	13	49*	-1	9	C2C12 COX5a inh=55;AID743468=-7
N#Cc1cccc(-c2ccc([C@H]3[C@H](CO)N4CCCCN(C(=O)Cc5ccncc5)C[C@@H]34)cc2)c1	0	1	-13	-7	-2	·
COC(=O)C1=C(c2c(C)noc2C)C[C@@H]2CC[C@H]1N2C(=O)NC1CCCCC1	0	-5	48*	-23	2	-5
COCC#Cc1ccc([C@@H]2[C@H]3CN(C(=O)Cc4ccccn4)CCCCN3[C@H]2CO)cc1	0	1	8	7	-1	·
CCOc1ccccc1N=C1SCCCN1C	·	·	·	97*	-2	-2
CN(C)c1ccc(-[n+]2c(-c3ccccc3)cc(-c3ccccc3)cc2-c2ccccc2)cc1	0	8.3*	·	-46	·	4
CCOP(=O)(C#Cc1ccccc1)C(O)c1ccc(Br)cc1 (stereo not drawn)	0	10*	-7	·	·	-4
O=C(Cc1cccnc1)N1CCCCN2[C@H](CO)[C@H](c3ccc(C#CC4CC4)cc3)[C@H]2C1	·	1	-6	11	59	·
CC(=O)N1C[C@@H]2C(c3ccccc3)[C@H](C1)N2CC1CC1 (stereo partly drawn)	0	·	·	·	·	3
COc1ccc(OC(=O)N(C)C[C@H]2OCc3ccccc3-c3c(n(C)c4ccccc34)C(=O)N([C@H](C)CO)C[C@@H]2C)cc1	0	-1	1	-4	·	-2
CN1C2CCC1/C(=C/c1ccccn1)C(=O)/C2=C\c1ccccn1	1	-2	-38	78*	-10	29
Oc1cc(Cl)c(Cl)cc1Cl	0	0	9	·	·	-1
CCOC(=O)[C@]12Cc3ccccc3[C@H]1N(CCC(=O)OC)C(=O)c1cc(OC)ccc12	1	2	30*	·	·	·
C=CCN1C(=S)N[C@@H]2c3ccccc3O[C@@]1(C)[C@@H]2C(=O)OCC	·	0	-7	3	56	·
Cc1ccc(OC(=O)N(C)C[C@@H]2OCc3ccccc3-c3c(n(C)c4ccccc34)C(=O)N([C@H](C)CO)C[C@@H]2C)cc1	1	0	11	4	·	-6
O=c1[nH]c(=O)n(Cc2ccc(F)cc2)c(O)c1C=NCCCO	·	·	·	6	-2	-2
O=C(O)Cc1cnc[nH]1	0	-1	-2	·	-1	5
O=c1[nH]c(=O)n(Cc2ccc(F)cc2)c(O)c1/C=N/Nc1ccccc1	0	1	34*	·	·	3
Cc1ccc2nc(-c3ccc(CN4CCC(n5c(=O)[nH]c6cc(Cl)ccc65)CC4)cc3)c(-c3ccccc3)nc2c1	0	1	52*	·	·	-3
CC(C)(Cl)[N+](=O)[O-]	·	-1	130*	-18	3	·
CCN1CCC(NCC2CCCCC2)CC1	0	-2	32*	-7	3	-8
C[C@H]1O[C@@H](OC2CC[C@]3(C=O)[C@H]4CC[C@]5(C)[C@@H](C6=CC(=O)OC6)CC[C@]5(O)[C@@H]4CC[C@]3(O)C2)CC2OC(C)(C)OC21 (stereo partly drawn)	0	8.6*	-1	·	·	17
Nc1ccc2ccc3cccc[n+]3c2c1	0	15*	-13	·	3	-13
O=c1[nH]c(CN2CC=C(c3ccccc3)CC2)nc2cc(C(F)(F)F)ccc12	·	·	·	0	88*	·
N#Cc1cccc(-c2ccc([C@H]3[C@@H](CO)N4CCCCN(C(=O)Cc5ccccc5)C[C@@H]34)cc2)c1	0	-6	7	-1	-3	·

Compound activity (PubChem)
